In publication PMC8114962 (Advanced therapeutics, 2021):

Tests used:
[1] = Solubility in aqueous solution; format: physicochemical; conditions: observation
[2] = biological target: T1, recombinant dg-Bcan protein (Homo sapiens, UniProt Q96GW7); experiment: Octet binding kinetics analysis, recombinant dg-Bcan; conditions: Octet RED
T1 sequence (Q96GW7 23-911): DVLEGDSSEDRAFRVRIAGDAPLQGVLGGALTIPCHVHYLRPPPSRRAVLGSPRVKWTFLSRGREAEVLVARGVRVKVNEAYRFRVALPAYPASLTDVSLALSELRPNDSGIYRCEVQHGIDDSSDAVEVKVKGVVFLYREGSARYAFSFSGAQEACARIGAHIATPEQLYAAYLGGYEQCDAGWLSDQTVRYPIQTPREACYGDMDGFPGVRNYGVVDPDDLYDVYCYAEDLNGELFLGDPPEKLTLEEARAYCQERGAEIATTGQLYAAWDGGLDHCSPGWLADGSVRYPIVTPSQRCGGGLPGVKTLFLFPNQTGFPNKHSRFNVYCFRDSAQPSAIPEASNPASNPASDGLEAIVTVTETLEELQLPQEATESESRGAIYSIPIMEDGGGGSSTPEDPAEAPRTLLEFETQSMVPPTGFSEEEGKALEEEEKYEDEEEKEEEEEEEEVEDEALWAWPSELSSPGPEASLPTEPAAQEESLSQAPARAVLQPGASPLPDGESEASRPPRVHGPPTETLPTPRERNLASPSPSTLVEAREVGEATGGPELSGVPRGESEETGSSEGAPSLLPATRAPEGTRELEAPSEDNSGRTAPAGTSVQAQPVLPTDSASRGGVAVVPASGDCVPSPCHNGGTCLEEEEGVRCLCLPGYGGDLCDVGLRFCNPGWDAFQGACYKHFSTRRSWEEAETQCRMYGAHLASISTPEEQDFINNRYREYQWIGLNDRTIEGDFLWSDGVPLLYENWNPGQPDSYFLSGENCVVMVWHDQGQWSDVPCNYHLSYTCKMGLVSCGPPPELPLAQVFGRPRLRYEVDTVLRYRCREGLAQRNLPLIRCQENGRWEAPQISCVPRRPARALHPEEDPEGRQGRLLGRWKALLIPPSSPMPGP
Method in brief: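 Binding kinetics of test peptides measured by biolayer interferometry (Octet RED384) against recombinant human brevican, deglycosylated before use and held in PBS with 0.1 mM EDTA, pH 6.8. Fully glycosylated Bcan served as a comparison protein. The run used working buffer (0.9% NaCl irrigation, 0.05% Tween) with 1000 rpm agitation at 30°C. KD and Rmax came from a one-site specific binding non-linear regression fit.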

Substance	solubility in aqueous solution [1]	dg-Bcan protein binding [2]
BTP-2	insoluble and precipitated in aqueous solution	
Scr-7		did not exhibit dg-Bcan protein binding
